Compound activity deposited in PubChem BioAssay by Broad Institute.
Sampled rows, rich in hits. Any-hit rate of the full collection: about 0.99%.
AI-2 QS modul – modulates the Vibrio harveyi AI-2 quorum sensing system; Vibrio harveyi JMH597 AI-2 luminescence/OD600 ratio, 9 h; hits give low values; strain lacks LuxN and CqsS sensors; 0 = neutral-control median; activity change, % at 7.5 µM; actives 0.4% (n = 300,000); AID 2094; in the data active = activity change below about -75%, passing the limit was not always enough;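 also: luminescence divided by OD600 gain over 9 h not by final OD600 alone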
GSK3A inh – blocks human GSK-3 alpha kinase; ADP-Glo luminescence, 60 min; inhibition, % at 10 µM; actives 0.1% (n = 320,000);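 active = more than half of replicates show inhibition above 20%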;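 also: GST-tagged GSK-3 alpha with peptide substrate and 25 µM ATP; 0% = DMSO neutral wells and 100% = GW8510 positive control wells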
STK33 inh – human STK33 kinase inhibition; actives 0.073% (n = 320,000); Q9BYT3; inhibition, % at 10 µM; purified STK33, MBP phosphorylation, ADP-Glo luminescence; AID 2661;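 active = inhibition at or above 25%, using the most active replicate where run in duplicate; inactive = inhibition below 25%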
DYRK1A inh – inhibitors of rat Dyrk1A kinase; Q63470; actives 0.43% (n = 310,000); inhibition, % at 12.5 µM; ADP-Glo luminescence, NFATc1 peptide; in the data active = inhibition above about 50%;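 also: plate controls were vehicle with enzyme for no effect and no enzyme for full effect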
Rce1 inhib – yeast Ras-converting enzyme inhibition | Q03530 | yeast membranes, quenched prenylated peptide cleavage fluorescence | calls only | actives 0.27% (n = 290,000);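 active = fall in fluorescence gain of 50% or more versus controls, with final raw signal at or below 3038400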;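 also: plate controls were neutral control wells for no effect and wells lacking membranes for full effect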
GSK3beta inhib – blocks human GSK3beta kinase activity; P49841; activity score (negative = inhibition), % at 10 µM; GST-GSK3beta kinase, ADP-Glo luminescence, 60 min; hits give low values; actives 0.038% (n = 300,000);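 active = more than half of replicate wells score below -50%, meaning over 50% inhibition versus plate controls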;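 also: 0% = median DMSO wells and -100% = median GW8510 positive control wells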
Target sequence (P49841 whole entry, looked up): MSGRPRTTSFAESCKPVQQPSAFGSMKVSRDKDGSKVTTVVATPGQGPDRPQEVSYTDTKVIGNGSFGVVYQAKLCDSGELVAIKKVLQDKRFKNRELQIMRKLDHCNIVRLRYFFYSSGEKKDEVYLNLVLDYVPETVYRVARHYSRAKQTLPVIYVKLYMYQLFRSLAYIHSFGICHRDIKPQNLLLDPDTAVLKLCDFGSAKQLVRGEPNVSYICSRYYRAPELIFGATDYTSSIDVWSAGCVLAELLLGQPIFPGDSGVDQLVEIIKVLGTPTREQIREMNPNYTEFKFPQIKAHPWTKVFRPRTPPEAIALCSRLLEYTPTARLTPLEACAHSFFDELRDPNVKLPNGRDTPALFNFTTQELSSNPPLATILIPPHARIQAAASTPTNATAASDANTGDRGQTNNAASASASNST
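Test system: GST-tagged human GSK3beta kinase, cell-free; evaluation: activity score scaled between in-plate DMSO and GW8510 controls; measured by: ADP-Glo luminescence; incubation: 60 min reaction, RT; benchmarks: DMSO and 20 µM GW8510; reagent: peptide substrate plus 25 µM ATP (final); medium: Tris/MgCl2 kinase buffer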
Dyrk1A artifact – counter-screen for Dyrk1A inhibitors: ADP-Glo luciferase artifacts | shares compounds with DYRK1A inh | ADP-Glo luciferase artifact assay, no Dyrk1A, luminescence | AC50, µM (highest dose often 12 µM), for inactives: at the highest dose activity change, negative = inhibition | 1,300 tested, under 10 active | AID 588348;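 active = fitted half-maximal dose AC50 no more than ten times the top valid tested dose, with luminescence dropping as dose rises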
Numbers without * were called inactive; i = inactive; ? = inconclusive; nt = no result given; + = active, no number.

SMILES	AI-2 QS modul	GSK3A inh	STK33 inh	DYRK1A inh	Rce1 inhib	GSK3beta inhib	Dyrk1A artifact
Cc1ccc2nc(SCC(=O)NCc3ccc(F)cc3)nc(=O)n2c1	19	-1	-3	7	i	0	nt
CC1(C)OC(=O)C(=Cc2ccc(-c3ccc(S(N)(=O)=O)cc3)o2)C(=O)O1	20	-1	-1	-1	i	0	nt
O=C(NNC(=O)c1cccnc1Cl)c1ccc(F)cc1	37	13	7	-5	i	-5	nt
CC[C@@H]1CCCCc2ccccc2[C@H](C(=O)C[C@H](O)CC(C)=O)OC1=O	nt	-2	0	1	nt	nt	nt
CCOc1ccccc1C(=O)NCC(=O)N1CCN(Cc2ccc3c(c2)OCO3)CC1	nt	-3	0	-1	nt	nt	nt
COc1cc(-c2nc3ccccn3c2/N=C/c2cccc(F)c2)ccc1O	7	-3	1	8	i	0	nt
COC(=O)c1sc2cnccc2c1N	14	30	10	58*	+	-16	9%
COc1ccc(C(=O)N/C(=C/c2ccccc2F)C(=O)NCCN2CCOCC2)cc1OC	22	5	-2	-4	i	1	nt
CC1Oc2ccccc2N(CC(=O)NC2CCCCC2)C1=O (stereo not drawn)	20	-2	0	-1	i	1	nt
CC1(C)C(/C=C/C=C/C=C/C=C2\N(CCCCS(=O)(=O)O)c3ccc4ccccc4c3C2(C)C)=[N+](CCCCS(=O)(=O)[O-])c2ccc3ccccc3c21	nt	3	7	5	nt	nt	nt
CNC(=O)c1cc2c(s1)-c1ccccc1CC2	24	5	4	53*	?	-2	10%
Cc1cc(C)c(C)c(S(=O)(=O)NCC(=O)NCC2CCCCC2)c1C	14	-2	-1	3	i	-1	nt
O=C(COC(=O)/C=C/c1ccc(F)cc1)NC1CCS(=O)(=O)C1 (stereo not drawn)	nt	nt	nt	-7	nt	nt	nt
Cc1cc(-c2ccc(C(=O)O)s2)cnc1N	27	0	-1	65*	?	-4	9%
Nc1c(N(Cc2ccco2)C(=O)c2ccccc2F)c(=O)[nH]c(=O)n1Cc1ccccc1	nt	nt	nt	13	nt	nt	nt
COc1ccc(/C=C/C(=O)Nc2cccc(C(C)=O)c2)cc1	10	-3	2	56*	i	1	7%
O=C(NCCc1ccccc1)C1CCCN1C(=O)Nc1ccc(Cl)cc1 (stereo not drawn)	13	1	0	6	i	-2	nt
CCc1ccc(CNC(=O)CCn2ccc3cc(S(=O)(=O)N4CCCC4)ccc32)cc1	36	-17	1	0	i	4	nt
Cc1ccc(N=c2oc3cc(O)ccc3cc2C(N)=O)cc1	8	26	10	77*	i	-3	8%
CC1CN(C(=O)c2ccc(NS(=O)(=O)c3ccc(F)cc3)cc2)CC(C)O1 (stereo not drawn)	21	-2	-1	-1	i	-1	nt
COc1ccc(O)c(-c2cc(-c3ccccc3Cl)[nH]n2)c1	4	-1	-3	53*	i	-2	8%
O=C(O)/C=C/c1ccc(O)cc1	-17	2	0	57*	+	3	9%
COc1ccccc1NC(=S)N/N=C/c1ccc(O)cc1	12	8	5	51*	i	-1	11%
CCOC(=O)C1CCCN(c2c(N3CCN(C4CCCCC4)CC3)c(=O)c2=O)C1 (stereo not drawn)	22	-2	-1	60*	i	1	6%
CCCCCCCCN1[C@@H](CC(=O)OC)c2cc(C(F)(F)F)ccc2S1(=O)=O	-12	-2	-1	50*	i	-2	6%
SMILES	AI-2 QS modul	GSK3A inh	STK33 inh	DYRK1A inh	Rce1 inhib	GSK3beta inhib	Dyrk1A artifact
CC(=O)Nc1ccc(/C=C/c2nc3ccccc3o2)cc1	-16	-2	-1	59*	i	-1	9%
O=C1N=C(N2CCOCC2)S/C1=C/c1cccs1	15	1	-1	25	i	3	nt
Oc1ccc(/C=N/Nc2ncnc3nc[nH]c23)cc1	24	9	-2	19	i	-32	nt
CC(C)S(=O)(=O)C1=NSC2=NC(=O)/C(=C\c3ccc(-c4cccc(C(=O)O)c4)o3)C(=N)N21	nt	nt	nt	65*	nt	nt	11%
Cc1c(Cl)cccc1NC(=O)COC(=O)Cn1cnc2c1c(=O)n(C)c(=O)n2C	nt	-2	0	-3	nt	nt	nt
CC(NC(=O)c1cccc(S(=O)(=O)N2CCc3ccccc32)c1)c1ccco1 (stereo not drawn)	nt	0	-1	nt	nt	nt	nt
CC1(C)C=Cc2cc3ccc(=O)oc3cc2O1	17	13	4	59*	i	3	6%
N=C1/C(=C\c2ccc(OC(=O)c3ccccc3Cl)cc2)C(=O)N=C2SC(N3CCOCC3)=NN12	24	0	-1	nt	i	-1	nt
CC(=O)c1c(O)cc(O)cc1CC(=O)O	3	-2	0	10	i	1	nt
CC(=O)Nc1cccc(NC(=O)c2cc3ccccc3o2)c1	9	-1	5	53*	i	-1	4%
CCCCn1c(N2CCC(Cc3ccccc3)CC2)nc2c1c(=O)[nH]c(=O)n2C	15	-1	2	56*	i	-1	7%
Cc1ccccc1C(=O)N1CCN(c2ccc(NC(=O)c3cccc(OC(C)C)c3)cc2)CC1	10	-3	0	60*	i	1	7%
Cc1ccc(-c2csc3nc(SCC(=O)Nc4ccc(Cl)c(C(=O)O)c4)[nH]c(=O)c23)cc1	38	2	0	nt	i	8	nt
NC(=O)[C@@H]1CC2(CC(c3cccc(NC(=O)COc4ccc(Cl)cc4)c3)=NO2)CN1C(=O)COc1ccc(Cl)cc1 (stereo partly drawn)	13	-1	1	-2	i	-2	nt
C=CCOc1ccccc1CN1CCC(n2nccc2NC(=O)c2ccccc2)CC1	4	0	-2	nt	i	1	nt
O=C(NCc1ccccc1)C1=C[C@H](c2ccccc2)C[C@H](OCc2ccc(CO)cc2)O1	5	6	-2	52*	i	0	12%
Fc1cccc(/C=N/Nc2ncnc3nc[nH]c23)c1	1	68*	0	73*	i	-44	1%
Fc1ccc(C2Nc3cccc4cccc(c34)N2)cc1	4	1	0	52*	i	2	9%
COc1ccccc1OCC(=O)Nc1ccc(S(=O)(=O)N2CCCCCC2)cc1	30	-2	0	3	i	4	nt
O=C(Nc1nc(-c2ccncc2)cs1)c1ccco1	14	0	2	76*	i	2	6%
CC(=O)N/C(=C\c1ccc(F)cc1)C(=O)OCc1ccccc1	17	-1	0	0	i	3	nt
O=C(NC1CCCc2ccccc21)c1ccccc1OC(F)F (stereo not drawn)	-1	-3	0	-9	i	-2	nt
COc1cc(Cl)c(C)cc1NC(=O)CN(C)C1CCS(=O)(=O)C1 (stereo not drawn)	nt	-6	-1	nt	nt	nt	nt
O=c1c2ccccc2oc2cc(NCCCN3CCOCC3)ccc12	18	3	12	17	?	-2	nt
CCc1cc2c(=O)oc(-c3ccc(F)cc3)nc2s1	15	1	0	nt	i	-2	nt
